Tests used:
D(4) dopamine receptor [1] = biological target: T1, D(4) dopamine receptor (Homo sapiens, UniProt P21917); experiment: Binding affinity at human Dopamine receptor D4 by [3H]- YM 09151 displacement; Not active.
T1 sequence (P21917 whole entry): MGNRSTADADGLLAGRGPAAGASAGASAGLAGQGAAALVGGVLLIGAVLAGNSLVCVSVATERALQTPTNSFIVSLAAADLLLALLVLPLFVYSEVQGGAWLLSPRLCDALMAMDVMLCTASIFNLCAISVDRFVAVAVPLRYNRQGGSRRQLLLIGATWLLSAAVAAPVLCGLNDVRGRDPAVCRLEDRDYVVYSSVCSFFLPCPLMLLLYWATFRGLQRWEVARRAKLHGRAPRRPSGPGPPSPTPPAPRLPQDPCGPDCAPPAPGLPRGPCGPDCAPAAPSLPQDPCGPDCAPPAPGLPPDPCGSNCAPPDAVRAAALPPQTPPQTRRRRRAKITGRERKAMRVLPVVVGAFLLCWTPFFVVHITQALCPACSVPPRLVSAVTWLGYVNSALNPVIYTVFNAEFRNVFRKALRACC

D(2) dopamine receptor [2] = biological target: T2, D(2) dopamine receptor (Homo sapiens, UniProt P14416); experiment: Binding affinity at human Dopamine receptor D2 by [3H]- YM 09151 displacement; Not active.
Procedure, shortened: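 Competitive radioligand displacement on cloned human D2 receptor, with [3H]YM 09151 as the displaced ligand.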

D(2) dopamine receptor [3] = biological target: T2, D(2) dopamine receptor
D(4) dopamine receptor [4] = biological target: T1, D(4) dopamine receptor; experiment: Binding affinity at human Dopamine receptor D4 by [3H]- YM 09151 displacement.
[5] = biological target: T3, Alpha adrenergic receptor 1A and 1B (Rattus norvegicus, UniProt P15823+P43140); experiment: Binding affinity at Alpha-1 adrenergic receptor in rat brain homogenates by [3H]- prazosin displacement.; type: tissue-based
T3 sequence (P15823 whole entry): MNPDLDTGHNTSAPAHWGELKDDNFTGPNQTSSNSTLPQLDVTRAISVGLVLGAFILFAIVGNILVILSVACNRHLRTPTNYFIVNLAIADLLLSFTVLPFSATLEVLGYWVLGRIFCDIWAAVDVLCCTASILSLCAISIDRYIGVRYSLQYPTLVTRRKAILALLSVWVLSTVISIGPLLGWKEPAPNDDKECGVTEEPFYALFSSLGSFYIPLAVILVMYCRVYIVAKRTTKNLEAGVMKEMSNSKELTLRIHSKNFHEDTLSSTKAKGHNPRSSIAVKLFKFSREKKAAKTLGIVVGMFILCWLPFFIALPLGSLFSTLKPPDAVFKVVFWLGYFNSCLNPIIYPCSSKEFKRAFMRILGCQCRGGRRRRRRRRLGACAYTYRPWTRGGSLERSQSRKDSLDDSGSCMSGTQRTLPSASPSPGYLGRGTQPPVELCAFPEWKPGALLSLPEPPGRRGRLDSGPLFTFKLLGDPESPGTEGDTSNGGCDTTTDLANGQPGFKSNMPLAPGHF
T3 sequence (P43140 whole entry): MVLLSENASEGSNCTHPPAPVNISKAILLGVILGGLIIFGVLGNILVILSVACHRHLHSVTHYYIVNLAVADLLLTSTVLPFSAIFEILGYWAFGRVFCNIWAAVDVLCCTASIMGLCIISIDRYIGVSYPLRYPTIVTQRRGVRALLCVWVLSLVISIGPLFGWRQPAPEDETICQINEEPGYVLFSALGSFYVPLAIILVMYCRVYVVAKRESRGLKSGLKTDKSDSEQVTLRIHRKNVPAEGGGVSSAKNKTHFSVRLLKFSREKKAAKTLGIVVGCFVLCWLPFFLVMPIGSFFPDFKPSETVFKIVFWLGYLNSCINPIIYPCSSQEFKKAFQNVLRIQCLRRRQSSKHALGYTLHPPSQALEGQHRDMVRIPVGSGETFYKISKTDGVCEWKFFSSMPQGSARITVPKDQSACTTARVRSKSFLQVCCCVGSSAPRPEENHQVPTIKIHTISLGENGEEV

T2 sequence (P14416 whole entry): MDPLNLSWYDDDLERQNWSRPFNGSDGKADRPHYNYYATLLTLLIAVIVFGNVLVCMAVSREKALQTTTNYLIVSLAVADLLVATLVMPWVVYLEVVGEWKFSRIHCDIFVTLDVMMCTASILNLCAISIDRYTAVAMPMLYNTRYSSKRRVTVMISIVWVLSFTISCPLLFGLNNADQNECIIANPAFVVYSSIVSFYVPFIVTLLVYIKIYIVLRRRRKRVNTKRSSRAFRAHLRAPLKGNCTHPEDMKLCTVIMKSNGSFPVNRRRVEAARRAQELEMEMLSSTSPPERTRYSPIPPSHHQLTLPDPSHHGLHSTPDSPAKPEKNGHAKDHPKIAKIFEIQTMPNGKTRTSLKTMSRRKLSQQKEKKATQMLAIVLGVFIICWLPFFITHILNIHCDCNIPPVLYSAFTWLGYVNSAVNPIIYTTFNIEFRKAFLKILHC

For CCOC(=O)C(Cc1ccccc1N)(C(=O)OCC)N1CCN(Cc2ccc(Cl)cc2)CC1, the Ki (D(4) dopamine receptor [1]) was “Not Active” and the Ki (D(2) dopamine receptor [2]) was “Not Active”.
CN(C(=O)CN1CCN(Cc2ccc(Cl)cc2)CC1)c1ccccc1 was tested, and the Ki (D(2) dopamine receptor [3]) was > 1 µM, the Ki (D(4) dopamine receptor [4]) was 0.059 µM and the Ki [5] was > 10 µM.
With O=C1Nc2ccccc2CC1N1CCN(Cc2ccc(Cl)cc2)CC1 (stereo unspecified) the Ki (D(2) dopamine receptor [3]) was 1.37 µM, the Ki (D(4) dopamine receptor [4]) was 0.1 µM and the Ki [5] was 2.003 µM.
For Cc1ccc(CN2CCN(C3CCc4ccccc4NC3=O)CC2)cc1 (stereo unspecified), the Ki (D(2) dopamine receptor [3]) was > 1 µM, the Ki (D(4) dopamine receptor [4]) was > 1 µM and the Ki [5] was 3.12 µM.
For CCN1C(=O)C(CC)(N2CCN(Cc3ccc(C)cc3)CC2)c2ccccc21 (stereo unspecified), the Ki (D(2) dopamine receptor [3]) was > 1 µM, the Ki (D(4) dopamine receptor [4]) was > 1 µM and the Ki [5] was > 10 µM.
In the case of O=C1Nc2ccccc2C1Cl (stereo unspecified), the Ki (D(4) dopamine receptor [1]) is reported as “Not Active” and the Ki (D(2) dopamine receptor [2]) is reported as “Not Active”.
For CCN1C(=O)C(N2CCN(Cc3ccc(Cl)cc3)CC2)Cc2ccccc21 (stereo unspecified), the Ki (D(2) dopamine receptor [3]) was 0.021 µM, the Ki (D(4) dopamine receptor [4]) was 0.004 µM and the Ki [5] was 1.265 µM.
CN1C(=O)C(C)(N2CCN(Cc3ccc(Cl)cc3)CC2)c2ccccc21 (stereo unspecified) was tested, and the Ki (D(2) dopamine receptor [3]) was > 1 µM, the Ki (D(4) dopamine receptor [4]) was > 1 µM and the Ki [5] was > 10 µM.
CCOC(=O)C(C(=O)OCC)N1CCN(Cc2ccc(Cl)cc2)CC1 was tested, and the Ki (D(4) dopamine receptor [1]) was “Not Active” and the Ki (D(2) dopamine receptor [2]) was “Not Active”.
For CCN1C(=O)C(N2CCN(Cc3ccc(Cl)cc3)CC2)CCc2ccccc21 (stereo unspecified), the Ki (D(2) dopamine receptor [3]) was > 1 µM, the Ki (D(4) dopamine receptor [4]) was 1.51 µM and the Ki [5] was 2.678 µM.
Clc1ccc(N2CCN(C[C@H]3C[C@@H]3c3ccccc3)CC2)c(Cl)c1 was tested, and the Ki [5] was 0.322 µM.
O=C1Nc2ccccc2C1N1CCN(Cc2ccc(Cl)cc2)CC1 (stereo unspecified) was tested, and the Ki (D(2) dopamine receptor [3]) was > 1 µM, the Ki (D(4) dopamine receptor [4]) was > 1 µM and the Ki [5] was > 10 µM.
In the case of CN1C(=O)C(N2CCN(Cc3ccc(Cl)cc3)CC2)CCc2ccccc21 (stereo unspecified), the Ki (D(2) dopamine receptor [3]) is reported as 7.37 µM, the Ki (D(4) dopamine receptor [4]) is reported as 2.47 µM and the Ki [5] is reported as 2.878 µM.
Clc1ccc(CN2CCNCC2)cc1 was tested, and the Ki (D(4) dopamine receptor [1]) was “Not Active” and the Ki (D(2) dopamine receptor [2]) was “Not Active”.
In the case of Cc1ccc(CN2CCN(C3(C)C(=O)N(C)c4ccccc43)CC2)cc1 (stereo unspecified), the Ki (D(2) dopamine receptor [3]) is reported as > 1 µM, the Ki (D(4) dopamine receptor [4]) is reported as > 1 µM and the Ki [5] is reported as > 10 µM.
For NS(=O)(=O)c1ccc(N2CCN(CC[C@@H]3OCCc4ccccc43)CC2)cc1 [SONEPIPRAZOLE], the Ki (D(4) dopamine receptor [1]) was “Not Active” and the Ki (D(2) dopamine receptor [2]) was “Not Active”.
For Cc1cnc(N2CCN(Cc3c[nH]c(-c4ccccc4)n3)CC2)nc1, the Ki (D(4) dopamine receptor [1]) was “Not Active” and the Ki (D(2) dopamine receptor [2]) was “Not Active”.
With Cc1ccc(CN2CCN(C3C(=O)Nc4ccccc43)CC2)cc1 (stereo unspecified) the Ki (D(2) dopamine receptor [3]) was > 1 µM, the Ki (D(4) dopamine receptor [4]) was > 1 µM and the Ki [5] was > 10 µM.
CCOC(=O)C(Cc1ccccc1[N+](=O)[O-])(C(=O)OCC)N1CCN(Cc2ccc(Cl)cc2)CC1 was tested, and the Ki (D(4) dopamine receptor [1]) was “Not Active” and the Ki (D(2) dopamine receptor [2]) was “Not Active”.
In the case of Clc1ccc(N2CCN(Cc3c[nH]c4ncccc34)CC2)cc1 [L-745870], the Ki (D(4) dopamine receptor [1]) is reported as “Not Active” and the Ki (D(2) dopamine receptor [2]) is reported as “Not Active”.
With Cc1ccc(CN2CCN(C3CCc4ccccc4N(C)C3=O)CC2)cc1 (stereo unspecified) the Ki (D(2) dopamine receptor [3]) was > 1 µM, the Ki (D(4) dopamine receptor [4]) was 4.38 µM and the Ki [5] was 2.038 µM.
With CCN1C(=O)C(CC)(N2CCN(Cc3ccc(Cl)cc3)CC2)c2ccccc21 (stereo unspecified) the Ki (D(2) dopamine receptor [3]) was > 1 µM, the Ki (D(4) dopamine receptor [4]) was 7.02 µM and the Ki [5] was > 10 µM.
CCN1C(=O)C(N2CCN(Cc3ccc(C)cc3)CC2)CCc2ccccc21 (stereo unspecified) was tested, and the Ki (D(2) dopamine receptor [3]) was > 1 µM, the Ki (D(4) dopamine receptor [4]) was 2.96 µM and the Ki [5] was 0.815 µM.
O=C1Nc2ccccc2CCC1N1CCN(Cc2ccc(Cl)cc2)CC1 (stereo unspecified) was tested, and the Ki (D(2) dopamine receptor [3]) was > 1 µM, the Ki (D(4) dopamine receptor [4]) was > 1 µM and the Ki [5] was 9.591 µM.
Fc1ccc(OC[C@@H]2CC[C@H]3CN(c4ncc(F)cn4)CCN3C2)cc1 was tested, and the Ki (D(4) dopamine receptor [1]) was “Not Active” and the Ki (D(2) dopamine receptor [2]) was “Not Active”.
With O=C1Nc2ccccc2CCC1I (stereo unspecified) the Ki (D(4) dopamine receptor [1]) was “Not Active” and the Ki (D(2) dopamine receptor [2]) was “Not Active”.
For CN1C(=O)C(N2CCN(Cc3ccc(Cl)cc3)CC2)Cc2ccccc21 (stereo unspecified), the Ki (D(2) dopamine receptor [3]) was 0.133 µM, the Ki (D(4) dopamine receptor [4]) was 0.004 µM and the Ki [5] was 2.003 µM.
For CCOC(=O)C1(N2CCN(Cc3ccc(Cl)cc3)CC2)Cc2ccccc2NC1=O (stereo unspecified), the Ki (D(4) dopamine receptor [1]) was “Not Active” and the Ki (D(2) dopamine receptor [2]) was “Not Active”.

Source: ChEMBL document CHEMBL1132730, “Design, synthesis, and discovery of 3-piperazinyl-3,4-dihydro-2(1H)-quinolinone derivatives: a novel series of mixed dopamine D2/D4 receptor antagonists” (Bioorg Med Chem Lett, 2000)
